Results taken from article PMC4467241 (Clinical Pharmacology in Drug Development, 2014).
Where two headings read alike, the source gives them in different places. Marks after values point to notes of the source that are not given here.

How the values were obtained:
[1] = type: in vivo, human; conditions: for CL/F / AUC(0-t) / AUC(0-inf) / Cmax / half-life / tmax: plasma; for AUC(0-t) / AUC(0-inf) / Cmax / half-life / tmax: human, po; for AUC(0-t): AUC0–t; for AUC(0-inf): AUC0–∞
How it was run: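 Heparinised plasma was taken predose and at 0.5–48 h, spun within 30 min and stored at −70 °C. Parent and metabolite were measured by SPE LC–MS/MS; noncompartmental AUC, with ANOVA on log values giving geometric-mean ratio and 90% CI.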

[2] = cited from earlier work
[3] = 10 mg, MTX 10 mg oral alone (Day 1), N = 1
[4] = 12.5 mg, MTX 12.5 mg oral alone (Day 1), N = 1
[5] = 17.5 mg, MTX 17.5 mg oral alone (Day 1), N = 1
[6] = MTX 12.5 mg oral + Apremilast 30 mg Q12H (Day 8), N = 1
[7] = MTX 17.5 mg oral + Apremilast 30 mg Q12H (Day 8), N = 1
[8] = methotrexate in plasma, ANOVA, N = 15
[9] = methotrexate in plasma, all dose groups, N = 15, acceptance range 80–125%

**Q.** For `CN(Cc1cnc2nc(N)nc(N)c2n1)c1ccc(C(=O)N[C@@H](CCC(=O)O)C(=O)O)cc1` [MTX, methotrexate, reference compound], which CL/F ([1]; MTX 10 mg oral alone (Day 1), N = 1) is on record?
**A.** 120 mL/min

**Q.** What about the CL/F ([1]; MTX 12.5 mg oral alone (Day 1), N = 1) of the same compound?
**A.** 88 mL/min

**Q.** What about the CL/F ([1]; MTX 17.5 mg oral alone (Day 1), N = 1) of the same compound?
**A.** 129 mL/min

**Q.** And the CL/F ([1]; MTX 20 mg oral alone (Day 1), N = 6, arithmetic mean (SD))?
**A.** 122 (33.7) mL/min

**Q.** What about the AUC(0-t) [1, 3] of the same compound?
**A.** 1390 ng·h/mL

**Q.** What about the AUC(0-inf) [1, 3] of the same compound?
**A.** 1380 ng·h/mL

**Q.** What about the Cmax [1, 3] of the same compound?
**A.** 323 ng/mL

**Q.** What about the half-life ([1]; 10 mg, t1/2, MTX 10 mg oral alone (Day 1), N = 1) of the same compound?
**A.** 3.5 h

**Q.** And the tmax [1, 3]?
**A.** 1.45 h

**Q.** What about the AUC(0-t) [1, 4] of the same compound?
**A.** 2360 ng·h/mL

**Q.** And the Cmax [1, 4]?
**A.** 528 ng/mL

**Q.** And the half-life ([1]; 12.5 mg, t1/2, MTX 12.5 mg oral alone (Day 1), N = 1)?
**A.** 3.6 h

**Q.** And the tmax [1, 4]?
**A.** 1 h

**Q.** What about the AUC(0-t) [1, 5] of the same compound?
**A.** 2250 ng·h/mL

**Q.** What about the Cmax [1, 5] of the same compound?
**A.** 646 ng/mL

**Q.** And the half-life ([1]; 17.5 mg, t1/2, MTX 17.5 mg oral alone (Day 1), N = 1)?
**A.** 5.6 h

**Q.** What about the tmax [1, 5] of the same compound?
**A.** 1 h

**Q.** What about the AUC(0-t) [1, 6] of the same compound?
**A.** 3020 ng·h/mL

**Q.** And the AUC(0-t) [1, 7]?
**A.** 2270 ng·h/mL

**Q.** What about the AUC(0-inf) [1, 6] of the same compound?
**A.** 3010 ng·h/mL

**Q.** What about the Cmax [1, 6] of the same compound?
**A.** 669 ng/mL

**Q.** And the Cmax [1, 7]?
**A.** 565 ng/mL

**Q.** What about the half-life ([1]; t1/2, MTX 12.5 mg oral + Apremilast 30 mg Q12H (Day 8), N = 1) of the same compound?
**A.** 3.2 h

**Q.** And the tmax [1, 6]?
**A.** 2.07 h

**Q.** What about the tmax [1, 7] of the same compound?
**A.** 1 h

**Q.** What about the “Intra-subject CV% of AUC0–∞” value ([1]; methotrexate in plasma, ANOVA, N = 14) of the same compound?
**A.** 11.19%

**Q.** What about the “Intra-subject CV% of AUC0–t” value [1, 8] of the same compound?
**A.** 10.57%

**Q.** What about the “Intra-subject CV% of Cmax” value [1, 8] of the same compound?
**A.** 11.07%

**Q.** And the “AUC0–∞ ratio of geometric means (“methotrexate + apremilast”/“methotrexate”)” value ([1]; methotrexate in plasma, all dose groups, N = 14, acceptance range 80–125%)?
**A.** 100.39

**Q.** And the “tmax median difference (“MTX + Apremilast” − “MTX”)” value ([1]; methotrexate in plasma, all dose groups, N = 15, Hodges–Lehmann)?
**A.** 0.235 ^d hr

**Q.** And the “AUC0–t ratio of geometric means (“methotrexate + apremilast”/“methotrexate”)” value [1, 9]?
**A.** 99.90

**Q.** What about the “Cmax ratio of geometric means (“methotrexate + apremilast”/“methotrexate”)” value [1, 9] of the same compound?
**A.** 99.49

**Q.** And the “90% CI for Cmax, AUC0–t and AUC0–∞ versus FDA acceptance range of 80–125%” value ([1]; methotrexate with versus without apremilast)?
**A.** within the acceptance range for equivalency

**Q.** What about the “Fraction metabolized to 7-hydroxy methotrexate” value [2] of the same compound?
**A.** ~10%
